Compound activity from PubChem BioAssay.
Granule exo inh – blocks lytic granule exocytosis; inhibition, % at 10 µM; TALL-104 LAMP-1 surface exposure, flow cytometry; cells stimulated with thapsigargin and PMA; 0.66% of 360,000 active; AID 651702;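 active means inhibition above about 55%, limit read from the data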
PfGluPho inh – PfG6PD (Plasmodium falciparum) enzyme inhibition | 0.78% of 350,000 active | inhibition, % at 20 µM | PfGluPho enzyme, NADPH resazurin-diaphorase fluorescence;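 active means inhibition reaching at least a set limit at 20 µM in the primary screen, cut at about 59% in these data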
ABHD5 PLIN5 PPI – blocks binding of human ABHD5 to perilipin-5 | Split G. princeps luciferase complementation, luminescence, 4 h | AID 602281 | 0.78% of 360,000 active | Q00G26+Q8WTS1 | inhibition, % at 4 µM;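 active means inhibition above the mean inhibition across every tested compound plus 3 SD, cut at about 22% in these data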
HKDC1 inh – HKDC1 (human) hexokinase inhibition; Q2TB90; recombinant HKDC1, G6PDH/diaphorase resazurin coupled fluorescence; inhibition, % at 20 µM; 0.16% of 340,000 active; AID 493160;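 active means inhibition above about 35% when tested at 20 µM, limit read from the data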
Target sequence (Q2TB90 whole entry, looked up): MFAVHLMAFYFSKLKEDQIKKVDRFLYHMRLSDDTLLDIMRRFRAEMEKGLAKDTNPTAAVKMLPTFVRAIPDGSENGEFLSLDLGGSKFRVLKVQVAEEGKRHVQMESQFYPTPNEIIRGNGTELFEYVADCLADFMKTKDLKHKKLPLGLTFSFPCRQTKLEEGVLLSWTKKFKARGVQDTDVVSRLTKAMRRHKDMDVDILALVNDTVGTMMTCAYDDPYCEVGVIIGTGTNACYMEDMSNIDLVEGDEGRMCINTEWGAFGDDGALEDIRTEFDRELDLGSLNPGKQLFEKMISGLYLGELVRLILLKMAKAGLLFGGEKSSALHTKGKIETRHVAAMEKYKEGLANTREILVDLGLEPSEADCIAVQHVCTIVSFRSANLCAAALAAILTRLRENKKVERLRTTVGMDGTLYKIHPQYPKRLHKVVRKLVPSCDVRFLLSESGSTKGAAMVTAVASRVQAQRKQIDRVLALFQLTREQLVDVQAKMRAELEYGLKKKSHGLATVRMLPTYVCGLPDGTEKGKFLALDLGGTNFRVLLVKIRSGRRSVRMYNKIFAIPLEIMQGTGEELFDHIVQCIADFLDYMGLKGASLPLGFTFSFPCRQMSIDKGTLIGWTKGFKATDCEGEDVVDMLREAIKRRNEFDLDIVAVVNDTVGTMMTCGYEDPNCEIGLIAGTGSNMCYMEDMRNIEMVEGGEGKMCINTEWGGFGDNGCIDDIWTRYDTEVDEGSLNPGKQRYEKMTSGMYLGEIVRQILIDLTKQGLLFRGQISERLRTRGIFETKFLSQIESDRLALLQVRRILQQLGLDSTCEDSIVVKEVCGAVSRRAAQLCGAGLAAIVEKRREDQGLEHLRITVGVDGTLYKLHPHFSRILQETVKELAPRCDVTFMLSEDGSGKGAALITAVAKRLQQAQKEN
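Material: recombinant HKDC1 hexokinase; Amount: HKDC1 at 5 µg/mL; Medium: Tris pH 8.0 buffer with MgCl2, Tween-20, BSA, BME; Schedule: 90 min reaction incubation at room temperature, dark; Technique: coupled resazurin fluorescence, excitation 525 nm, emission 613 nm.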
HKDC1 act conf2 – confirmation of human HKDC1 activators | shares compounds with HKDC1 inh | recombinant HKDC1, G6PDH/diaphorase resazurin fluorescence; hits give low values | inhibition, % at 20 µM | 14% of 740 active | AID 504708;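 active means inhibition at or below a set negative limit, negative inhibition meaning the enzyme was activated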
PfG6PD confirm – PfG6PD inhibition, single-dose confirmed | shares compounds with PfGluPho inh | 34% of 2,400 active | inhibition, % at 20 µM | AID 504753 | recombinant PfGluPho, NADPH-diaphorase-resazurin fluorescence;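 active means inhibition of at least 50% at 20 µM in any single replicate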
Diaph ctr 10uM – diaphorase inhibition or oxidation at 10 uM NADPH; diaphorase-coupled resazurin reduction, fluorescence, NADPH 10 uM; 39% of 820 active; inhibition, % at 20 µM; shares compounds with PfGluPho inh; AID 504862;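 active means average inhibition reaching 50% or more with the compound at 20 µM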;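 further: resorufin red fluorescence formed as diaphorase reduces resazurin using NADPH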
Diaph ctr 30uM – counter-screen for P. falciparum G6PD inhibitors: diaphorase inhibitors, oxidizers. shares compounds with PfGluPho inh. Diaphorase/resazurin coupled assay, resorufin fluorescence, 30 uM NADPH. inhibition, % at 20 µM. 29% of 820 active. AID 504863;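 active means inhibition averaging 50% or more, tested at 20 µM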
Numbers stand for hits; - = inactive; . = no result shown. An excerpt weighted towards active compounds, which were near 2.2% of everything screened.

SMILES	Granule exo inh	PfGluPho inh	ABHD5 PLIN5 PPI	HKDC1 inh	HKDC1 act conf2	others
C=CCn1c(O)c(C(CC)=Nc2cccc(C(F)(F)F)c2)c(=O)[nH]c1=O	-	-	-	-	.
N#CC1=C(N)Oc2c(c(=O)sc3ccccc23)C1c1ccncc1 (centres undefined)	-	-	-	-	-
Cc1cc(N2CCCC2)ccc1C=C(C#N)C#N	-	-	-	-	.
Cc1ccc2n1Cc1cnnn1-c1ccccc1-2	-	-	-	.	.
COc1cc2c(cc1OC)C(C(=O)N(C)C1CCCCC1)C1CCCCN1C2=O (centres undefined)	-	-	-	-	.
O=C(O)CC1OCC=C2CN3CCC45C6=CC(=O)C(=O)C([N+](=O)[O-])=C6NC4C1C2CC35 (centres undefined)	-	107	-	43	-	PfG6PD confirm=105;Diaph ctr 10uM=91;Diaph ctr 30uM=97
CCN(CC)c1ccc(N=Cc2c(O)n(Cc3ccco3)c(=O)[nH]c2=O)cc1	-	-	-	-	.
O=C1CC=C2C3CC4N(CCC45c4cc(O)c(O)cc4N1C25)CC3=CCBr (centres undefined)	-	126	-	45	-
NC(=O)c1ccc(N=Cc2c(O)n(Cc3ccco3)c(=O)[nH]c2=O)cc1	-	-	-	36	-
COc1ccc(OC)c(N2C(=O)/C(=C/c3ccco3)C(=O)NC2=S)c1	.	-	.	82	-
Cn1c(=O)c2c(nc(N/N=C/c3c(O)n(C4CCCCC4)c(=S)[nH]c3=O)n2C)n(C)c1=O	-	-	-	-	-49
Cc1ccc2c(C)c3ccc4ccccc4c3c[n+]2c1	-	-	-	-	-65
CC(C)CC12CN3CCN(CC(C3)C1O)C2 (centres undefined)	-	-	-	-	.
O=C1NC(=S)N(c2ccc(F)cc2)C(=O)/C1=C\c1ccoc1	-	-	-	51	-
N#CC(C#N)=Cc1ccc(C=C(C#N)C#N)cc1	-	-	-	38	-
Cc1ccc(N2C(=O)NC(=O)/C(=C/c3ccc(-c4ccc(C(=O)O)c(Cl)c4)o3)C2=O)cc1	-	-	22	-	.
COC(=O)C1CN(C#N)N(c2ccc(Cl)cc2)C12c1ccccc1-c1ccccc12 (centres undefined)	69	-	74	87	-
Cc1cccc(N2C(=O)NC(=O)/C(=C\c3cccn3-c3ccc(Cl)cc3)C2=O)c1	73	-	30	-	.
Cc1cc(/C=C2\C(=O)NC(=O)N(c3ccc(Cl)cc3)C2=O)c(C)n1-c1sc2c(c1C#N)CCCC2	-	-	-	69	-
CNC(C(=O)c1ccccc1)C(OC)c1ccc(C)cc1 (centres undefined)	-	-	-	-	.
O=C1NC(=O)N(c2ccc(Cl)cc2)C(=O)/C1=C\c1ccc(Sc2nc3ccccc3[nH]2)o1	-	-	-	-	.
CC[C@H](C)/C=C(C)/C=C/C1=CC2=C(Cl)C(=O)[C@@](C)(OC(C)=O)C(=O)C2=CO1	-	-	.	63	-
COC1CCCCC1NCCc1ccccc1 (centres undefined)	-	-	-	-	.
CC1(C)C(C(=O)N2CCN(c3ccc(Cl)cc3)CC2)C1(C)C	-	-	-	-	.
N#CC12c3ccccc3C(=O)N1Cc1cnnn1-c1ccccc12 (centres undefined)	-	.	-	.	.
SMILES	Granule exo inh	PfGluPho inh	ABHD5 PLIN5 PPI	HKDC1 inh	HKDC1 act conf2	others
CCOC(=O)c1c(-n2c(C)cc(/C=C3\C(=O)NC(=O)N(C)C3=O)c2C)sc2c1CCCC2	57	-	-	51	-
O=C1/C(=C\c2ccc(Cl)c(Cl)c2)N2CCC1CC2	94	-	-	-	.
CCCCCCn1c(=O)c(C(=O)Nc2ncccc2C)c(O)c2ccccc21	-	-	-	-	.
Cc1ccc(N2C(=O)NC(=O)/C(=C\c3cc(C)n(-c4ccc(C(=O)O)cc4)c3C)C2=O)cc1	-	-	-	-	.
O=C(Cn1ccc2ccccc2c1=O)NCC(=O)N1CCC2(CC1)OCCO2	-	-	-	-	.
O=C1CC=C2C3CC4N(CCC45c4ccccc4N1C25)CC3=CCO (centres undefined)	-	-	-	-	.
